# KCNQ1 pot = potentiators or activators of KCNQ1 channel, primary screen, cell-based, thallium flux, high-throughput; CHO-K1 KCNQ1, thallium flux FluxOR fluorescence; hits give high values; B-score at 10 µM; AID 2648, 2010; actives 0.35% (n = 310,000);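 active = fluorescence ratio B-score, a plate-corrected score, at least three library SD, with initial intensity B-score within 5 SD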
#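 Material: CHO-K1 cells stably expressing KCNQ1. Medium: assay buffer for compound exposure, DMSO matched across wells. Reagent: K+/Tl+ depolarizing stimulus. Compound dosing: single-concentration screen. Times: 37 °C overnight plating, 90-min dark dye load, 20-min compound pretreatment. Technique: FluxOR Tl+ flux fluorescence.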
# KCNQ1 block = inhibitors of human KCNQ1 channel, primary screen, cell-based, thallium flux, high-throughput | CHO-K1 KCNQ1, FluxOR thallium flux fluorescence; hits give high values | B-score at 10 µM | actives 1.3% (n = 310,000) | AID 2642, 2010;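 active = compounds whose thallium flux B-score, printed positive for inhibition, exceeds three library SD while starting fluorescence stays within three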;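 also: channel opened by potassium depolarization with thallium stimulus after 20 min compound exposure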
# KCNK3 inh = human KCNK3 channel inhibitors, primary screen, CHO cells, FluxOR thallium flux, B-score. Potassium channel subfamily K member 3 (Homo sapiens), O14649. B-score at 10 µM. actives 0.84% (n = 340,000). FluxOR fluorescence; hits give low values;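 active = B-score under library mean minus 4 SD, starting fluorescence ratio at most library mean plus 5 SD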;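 also: more negative B-score means stronger inhibition of thallium flux through KCNK3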
# KCNK9 block = KCNK9 potassium channel inhibitors, primary screen, HEK293 cells, thallium flux; Potassium channel subfamily K member 9 (Homo sapiens), Q9NPC2; FluxOR thallium flux fluorescence; hits give low values; B-score at 10 µM; actives 1.2% (n = 310,000); AID 488922, 2010;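 active = ratio B-score over 3 SD below the library mean, with starting fluorescence within 5 SD of its mean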;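 also: negative B-score means less thallium flux so channel inhibition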
# Kir21 inh = inhibitors of mouse Kir2.1 inward-rectifier potassium channel. Inward rectifier potassium channel 2 (Mus musculus), P35561. HEK293-Kir2.1, FluxOR thallium flux fluorescence; hits give low values. B-score at 10 µM. actives 0.85% (n = 310,000). AID 1672, 2009;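 active = fluorescence ratio B-score at or below minus 3 SD of library scores, with starting-brightness B-score within 2 SD, cut at about -4.2 in these data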;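 also: channel flux triggered by added potassium and thallium sulfate stimulus; B-score of peak minus minimum fluorescence over baseline after thallium stimulus; more negative B-score means stronger Kir2.1 block with less thallium influx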
# Target sequence (P35561 whole entry, looked up): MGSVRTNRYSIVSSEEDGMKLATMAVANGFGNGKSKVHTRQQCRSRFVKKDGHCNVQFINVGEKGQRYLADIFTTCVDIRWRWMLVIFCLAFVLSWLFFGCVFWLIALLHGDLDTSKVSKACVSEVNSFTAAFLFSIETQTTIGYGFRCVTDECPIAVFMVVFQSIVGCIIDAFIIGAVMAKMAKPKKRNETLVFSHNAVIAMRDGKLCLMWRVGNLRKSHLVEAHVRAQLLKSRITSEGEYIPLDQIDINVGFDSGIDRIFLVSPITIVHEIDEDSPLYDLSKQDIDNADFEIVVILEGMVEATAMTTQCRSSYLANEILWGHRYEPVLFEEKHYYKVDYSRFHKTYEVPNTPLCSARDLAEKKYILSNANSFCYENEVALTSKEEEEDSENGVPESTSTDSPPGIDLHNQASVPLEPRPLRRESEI
# hERG protect = hERG rescue from dofetilide block, primary screen, cell-based, CHO-hERG, FluxOR thallium flux, dofetilide IC70; Voltage-gated inwardly rectifying potassium channel KCNH2 (Homo sapiens), Q12809; dofetilide IC70 present; activation (rescue from dofetilide block), less the hit threshold, % at 10 µM; actives 0.51% (n = 310,000);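 active = activation above the mean of controls blocked by dofetilide plus 5 SD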;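 also: thallium influx through hERG after potassium depolarization seen as dye fluorescence rise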
# KCNK9 inh conf = KCNK9 potassium channel inhibitors, confirmation, HEK293 cells, thallium flux, duplicate | shares compounds with KCNK9 block | FluxOR thallium flux fluorescence | inhibition, % at 10 µM | actives 43% (n = 4,900) | AID 492992, 2010;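 active = thallium signal inhibited by more than 5 SD of the compound-free buffer control wells, on both duplicate plates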;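 also: 0% = assay buffer control wells without compound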
# Kir21 sel = mouse Kir2.1 channel inhibition, confirmation, selectivity assay for KCNK9 modulator project, cell-based, HEK293, thallium flux | shares compounds with KCNK9 block | Kir2.1 cells, FluxOR thallium flux fluorescence | inhibition, % at 10 µM | actives 4% (n = 4,900);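 active = thallium signal drop more than 5 SD beyond the mean of the no-compound control wells, seen in both duplicate plates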;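 also: signal is fluorescence rise after thallium addition divided by baseline fluorescence; plate controls were assay buffer only for no effect and full block by chlorpromazine control for full effect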
# HEK293 Tl ctr = thallium flux in non-induced HEK293 cells, confirmation, counter-screen for KCNK9 inhibitor project, cell-based, second counter screen, non-induced KCNK9-HEK293; shares compounds with KCNK9 block; FluxOR thallium flux; inhibition, % at 10 µM; actives 40% (n = 4,900); AID 492997, 2010;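 active = thallium signal drop beyond 5 SD of the untreated control mean, on both duplicate plates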;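 also: plate controls were buffer only IC0 wells for no effect and SID17386958 at its maximal inhibitory level for full effect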
# Numbers without * were called inactive; i = inactive; · = not tested or not shown. An excerpt weighted towards active compounds, which were near 3.7% of everything screened.
SMILES,KCNQ1 pot,KCNQ1 block,KCNK3 inh,KCNK9 block,Kir21 inh,hERG protect,KCNK9 inh conf,Kir21 sel,HEK293 Tl ctr
CCn1c(SCC(=O)Nc2ccc3c(c2)OCO3)nc2c(c1=O)SC(C)C2 (centres undefined),i,i,i,i,-0.07,-15,·,·,·
CC[C@]1(C(=O)OC)[C@H]2C(=O)N(Cc3ccccc3)C(=O)[C@H]2[C@H]2CN(C)C(=NCc3ccccc3)N21,·,·,i,·,·,·,·,·,·
CCCN(CCC)S(=O)(=O)c1cccc(-c2csc(C)n2)c1,i,i,i,i,-2.7,-17,i,28%*,i
CCn1cc(C2=NC(CC(C)C)CO2)c2ccccc21 (centres undefined),i,i,i,i,0.03,-12,i,i,i
CCOC(=O)C1CCN(S(=O)(=O)c2cc3c(cc2C)NC(=O)CO3)CC1,i,i,i,i,1.6,-5,·,·,·
O=C(Nc1nc2ccccc2s1)C1CCCN1S(=O)(=O)c1ccc(Cl)cc1 (centres undefined),i,i,i,i,0.2,-12,·,·,·
COc1ccc2ncc(S(=O)(=O)c3ccccc3)c(N3CCN(c4ccccc4)CC3)c2c1,i,i,i,i,0.56,-5,·,·,·
CCCOc1ccc(C(=O)N/N=C/c2c[nH]c3ccc(Br)cc23)cc1,i,i,i,i,1.3,-8,·,·,·
O=C(Nc1ccc2nc(-c3cccs3)[nH]c2c1)c1cccs1,i,i,i,-10*,1.9,-7,56%*,i,i
CC1CCC(C(C)C)C(OC(=O)Cn2c(-c3ccccc3)[n+](C)c3ccccc32)C1 (centres undefined),i,i,i,-8.8*,-7.6*,-25,64%*,74%*,i
Cc1ccc(C)c(N2CCN(C(=O)C3CCN(c4nc(C)cc(C)n4)CC3)CC2)c1,i,i,i,i,1.8,-13,·,·,·
CSc1nc(NS(=O)(=O)c2ccc(F)cc2F)nn1C,i,i,i,i,-0.19,-8,·,·,·
COc1ccccc1C/C(N)=N/OC(=O)COc1cccc(C)c1C,i,i,i,i,0.27,-2,i,i,i
Cc1ccc(S(=O)(=O)Cn2nnnc2CN(Cc2ccco2)Cc2cccs2)cc1,i,i,i,i,-0.74,-7,·,·,·
COc1ccc(CN2CCN(Cc3ccccc3C(F)(F)F)CC2)c(OC)c1,i,i,i,i,-2.7,-11,i,i,i
Cc1ccc(S(=O)(=O)c2ccc(C)cc2)cc1,i,i,i,i,1.4,-3,·,·,·
CC(C)CSC1=NSC2=NC(=O)/C(=C\c3ccccc3)C(=N)N12,20*,i,i,i,1.2,22*,i,i,i
O=C(CN1C(=O)NC2(CCCCCC2)C1=O)c1cccs1,·,·,i,·,·,·,·,·,·
CC(C)(C)C(=O)[C@H]1[C@H](c2ccccc2)[C@@]2(N=C(c3ccccc3)OC2=O)C2c3ccccc3C=NN21 (some centres undefined),i,i,i,-9.7*,-0.52,-18,29%*,i,i
O=C(C1CCCN(S(=O)(=O)c2ccc(Br)cc2)C1)N1CCN(Cc2ccccc2)CC1 (centres undefined),i,i,i,i,-1.1,-4,·,·,·
CCOC(=O)N1CCC(NCCNC(=O)c2cccc(F)c2)CC1,·,·,i,·,·,·,·,·,·
CC1C(=NO)C(C)C(c2ccc(N(C)C)cc2)NC1c1ccc(N(C)C)cc1 (centres undefined),i,i,i,i,-0.65,-4,i,i,i
O=C(NCCS(=O)(=O)NC1CCCC1)c1ccccc1,i,i,i,i,-0.34,-6,·,·,·
Cn1cc(S(=O)(=O)N2CCN(c3cccc(Cl)c3)CC2)c(=O)n(C)c1=O,i,i,i,i,0.54,-10,i,i,i
Cc1cc(C2N=C(N)Nc3nc4ccccc4n32)c(C)n1-c1ccccc1Cl (centres undefined),i,i,i,-8.7*,-0.19,-11,52%*,i,39%*
SMILES,KCNQ1 pot,KCNQ1 block,KCNK3 inh,KCNK9 block,Kir21 inh,hERG protect,KCNK9 inh conf,Kir21 sel,HEK293 Tl ctr
Cc1cc(OCC(=O)N(C)Cc2ccccc2)ccc1Cl,i,i,i,i,0.09,-6,·,·,·
CC(C)C1C(=O)CC(c2ccccc2)NC1c1ccccc1 (centres undefined),i,i,i,-11*,0.13,-5,40%*,i,i
CCCOc1ccc(-c2c(=O)n(OCc3ccc([N+](=O)[O-])cc3)c3ccccc3[n+]2[O-])cc1,i,i,i,-11*,1.4,-4,50%*,i,34%*
O=C(NC1CCCCCC1)c1ccc(Br)o1,i,i,i,i,-0.17,-1,·,·,·
CC(C)=CCC[C@](C)(O[C@@H]1O[C@H](CO[C@@H]2O[C@H](CO)[C@@H](O)[C@H](O)[C@H]2O)[C@@H](O)[C@H](O)[C@H]1O)C1CC[C@]2(C)C1C(=O)CC1[C@@]3(C)CC[C@H](O[C@H]4O[C@@H](CO)[C@H](O)[C@@H](O)[C@@H]4O)C(C)(C)C3CC[C@]12C (some centres undefined),·,·,i,·,·,·,·,·,·
C=CCN(C)CC/C=C1\c2ccccc2CSc2ccccc21,i,i,i,i,-4,-12,i,i,i
CN(C1(C)CCS(=O)(=O)C1)S(=O)(=O)c1ccc2ccccc2c1 (centres undefined),i,i,i,i,1.7,-6,·,·,·
CCOc1ccc(CN(C)C(=O)c2ccc(S(=O)(=O)N(C)c3ccccc3OC)cc2)cc1,·,·,i,·,·,·,·,·,·
